Screens from PubChem BioAssay.
PRMT1 inh: blocks human protein arginine methyltransferase 1; inhibition, % at 2.79 µM; recombinant PRMT1, activity-based probe fluorescence polarization; Q99873; hit rate 1.3% among 370,000;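 active means inhibition above about 21% made by adding two undisclosed values, limit read from the data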
HTRA1 inh: HTRA1 (human) protease inhibition; Q92743; recombinant HTRA1, FP-rhodamine activity-based probe, fluorescence polarization; inhibition, % at 5.96 µM; hit rate 0.5% among 340,000; in the data active means inhibition above about 36%
SIAE inh: blocks human sialic acid acetylesterase; AID 1053197; hit rate 0.69% among 370,000; Q9HAT2; SIAE FP-Rh probe binding, fluorescence polarization; inhibition, % at 9.66 µM;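 active means inhibition above a cutoff: mean of compounds within the control limits plus 3 SD of those, cut at about 17% in these data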
Target sequence (Q9HAT2 whole entry, looked up): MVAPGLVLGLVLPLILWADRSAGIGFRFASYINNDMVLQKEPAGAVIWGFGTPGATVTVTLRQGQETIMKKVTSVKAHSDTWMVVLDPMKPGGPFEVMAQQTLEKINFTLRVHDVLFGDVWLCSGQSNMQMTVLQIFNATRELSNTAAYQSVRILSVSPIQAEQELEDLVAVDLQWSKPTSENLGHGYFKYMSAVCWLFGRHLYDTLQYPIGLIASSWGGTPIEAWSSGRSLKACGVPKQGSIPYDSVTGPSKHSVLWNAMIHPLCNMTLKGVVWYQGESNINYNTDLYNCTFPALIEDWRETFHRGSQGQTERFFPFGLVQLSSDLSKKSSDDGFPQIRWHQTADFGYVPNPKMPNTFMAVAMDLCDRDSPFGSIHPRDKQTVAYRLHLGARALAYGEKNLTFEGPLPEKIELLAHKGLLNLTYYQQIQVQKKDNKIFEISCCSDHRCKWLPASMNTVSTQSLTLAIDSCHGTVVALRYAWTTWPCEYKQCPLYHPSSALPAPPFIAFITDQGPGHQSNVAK
TCR-CD3 inh: blocks the human TCR-CD3 interaction; TAMRA-labeled TCR probe fluorescence, biochemical; inhibition, % at 9.4 µM; hit rate 0.37% among 360,000; in the data active means inhibition above about 19%;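 further: recombinant mutant TCR 2C K166C tagged with TAMRA read by polarization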
mABHD4 FP: ABHD4 (mouse) inhibition, primary FP screen | Q8VD66 | purified mABHD4, FP-Rh probe fluorescence polarization | inhibition, % at 8.92 µM | hit rate 0.54% among 370,000 | AID 720543;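 active means inhibition exceeding the mean over every tested compound plus 3 SD, cut at about 30% in these data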
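Doses – 8.92 µM, single dose · Material – wild-type mouse ABHD4 protein · Replication – single well per compound (singlicate) · Measure – percent inhibition of probe binding, normalized to plate controls · Schedule – 45 min compound pre-incubation plus 60 min probe step, 25 °C · Detection – fluorescence polarization with parallel and perpendicular emission, 525/598 nm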
SIAE inh conf: confirmation of human SIAE inhibitors; shares compounds with SIAE inh; SIAE FP-Rh activity-based probe, fluorescence polarization; inhibition, % at 9.66 µM; hit rate 13% among 2,300; AID 1117263;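 active means mean inhibition of the replicates above the hit cutoff set in the primary screen, cut at about 17% in these data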;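 further: inhibitors lower polarization as more probe stays unbound to SIAE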
Each line names hits and unclear results; the compound was inactive in the other large screens (follow-up assays come after a bar, where shown). In the library only some 2.5% were active in any assay of this set; here they are far more common.

O=C(Nc1ccc2c(c1)OCO2)NC1CCCCN(Cc2cccc(Cl)c2)C1=O (stereo unspecified)	none (no result: HTRA1 inh, TCR-CD3 inh)
O=C(NC(=S)Nc1nc(-c2ccccc2)cs1)c1cccs1	none
COc1ccc(/C=C/C(=O)NC(=S)NNC(=O)c2cccnc2)cc1	SIAE inh 21 | SIAE inh conf inactive
Cc1ccc(-c2nc3sc(C(N)=O)c(N)c3c3c2CCCC3)cc1	none
Cc1c(C(=O)Nc2cccc([N+](=O)[O-])c2)sc2ncn(CC(=O)N3CCOCC3)c(=O)c12	none
C=CCOC/C=C/C#CCN(Cc1ccc(OC)cc1OC)C(=O)Nc1ccccc1	none (no result: HTRA1 inh, TCR-CD3 inh)
CCCCNc1c(-c2cccc(-c3ccc(OC)cc3)c2)nc2cc(C)ccn12	SIAE inh 22 | SIAE inh conf inactive
O=C(C1CCC(CNc2nc(=S)[nH]c3ccccc23)CC1)N1CCN(c2ccc(F)cc2)CC1 (stereo unspecified)	SIAE inh 20 | SIAE inh conf inactive
COc1ccccc1NC(=O)CN1CCN(CC(=O)Nc2ccc(Cl)c(C(F)(F)F)c2)CC1	none
Nc1sccc1C(=O)NCCN1CCOCC1	SIAE inh 19 (no result: HTRA1 inh) | SIAE inh conf inactive
CC1CCN(C(=O)c2ccccc2NS(=O)(=O)c2ccccc2)CC1	none
Cc1ccc(Cl)cc1NC(=O)Cn1c(C)csc1=O	SIAE inh 23 | SIAE inh conf inactive
COc1ccc(-c2[nH]c(-c3cccc(OC)c3)nc2SCC(=O)NC2CCCC2)cc1	SIAE inh 24 | SIAE inh conf inactive
c1ccc(Oc2ccc(-c3ccnc4nc(N5CCN(c6ccccc6)CC5)nn34)cc2)cc1	SIAE inh 22 | SIAE inh conf inactive
CCOC(=O)c1sc(NC(=O)Nc2cccc(Cl)c2)cc1C	SIAE inh 18 | SIAE inh conf inactive
CCOC(=O)c1sc(=S)[nH]c1C	SIAE inh 18 | SIAE inh conf inactive
CC(C)=NNc1cc([N+](=O)[O-])cc2c1C(=O)N(C)S2=O (stereo unspecified)	SIAE inh 17 | SIAE inh conf inactive
O=C(Nc1ccccc1C(F)(F)F)OCCN1C(=O)CCC12CCC(c1ccccc1)CC2 (stereo unspecified)	none (no result: HTRA1 inh, TCR-CD3 inh)
O=c1c2ccccc2oc2cc(Br)ccc12	SIAE inh 20 | SIAE inh conf inactive
COc1cc(NC(=O)Nc2ccc3c(c2)OCO3)cc(OC)c1OC	none
CCOC(=O)C1=C(C)N=c2s/c(=C\c3ccc(C(=O)O)cc3)c(=O)n2C1c1ccc(F)cc1 (stereo unspecified)	none
O=C1NC(=O)/C(=C/c2cccc(O)c2)N1	SIAE inh 17 | SIAE inh conf inactive
CCC(C)NC(=O)c1cc(S(=O)(=O)N2CCCCC2)c[nH]1 (stereo unspecified)	none
CC(C)=C1C2CCC1C1C(=O)N(c3ccc4c(c3)OCO4)C(=O)C21 (stereo unspecified)	none
CCC(NC(=S)NCc1ccc(F)cc1)c1ccccc1 (stereo unspecified)	none
Cc1ccccc1NCc1nc2ccccc2n1C	none
O=Nc1c(O)[nH]c2ccc(Cl)c(Cl)c12	SIAE inh 63 | SIAE inh conf 42
CC1Cc2nc(SCC(=O)NCc3ccccc3)n(Cc3ccccc3)c(=O)c2S1 (stereo unspecified)	SIAE inh 17 | SIAE inh conf inactive
CCc1cc(/C(Cc2cscn2)=N\O)c(O)cc1O	none
CCC1(c2ccccc2)SC(N)=NC1=O (stereo unspecified)	none
CCOc1ncccc1C(=O)N1CCN(S(=O)(=O)c2ccc3c(c2)OCCO3)CC1	SIAE inh 22 | SIAE inh conf inactive
Cc1ccc(NC(=O)COC(=O)CC2CCCC2)cc1Cl	none (no result: PRMT1 inh, SIAE inh, TCR-CD3 inh, mABHD4 FP)
CCOC(=O)c1sc(NC(=O)CSc2n[nH]c(-c3ccncc3)n2)c(C#N)c1C	none
Nc1ncnc2c1ncn2[C@@H]1O[C@H](C(=O)NCc2ccc3c(c2)OCO3)[C@@H](O)[C@H]1O	SIAE inh 71 (no result: HTRA1 inh) | SIAE inh conf 76
Cc1ccccc1OCC(=O)Nc1ccccc1N1CCC(C)CC1	none
COc1ccc(NC(=O)CSc2ccc(-c3ccco3)nn2)cc1OC	SIAE inh 18 | SIAE inh conf inactive
CC(=O)c1ccc(NC(=S)Nc2cccc3ccccc23)cc1	SIAE inh 32 | SIAE inh conf inactive
O=C(CSc1nnc2ccccn12)NC(=O)c1ccccc1	SIAE inh 17 | SIAE inh conf inactive
Oc1ccc(/C=N/Nc2ncnc3nc[nH]c23)cc1	SIAE inh 18 | SIAE inh conf inactive
CC(C)OC(=O)CSc1nnc(-c2ccccn2)n1C	SIAE inh 18 | SIAE inh conf inactive
O=C(CCc1c[nH]c2ccccc12)Nc1ccc(Oc2cccnc2)cc1	SIAE inh 22 (no result: HTRA1 inh) | SIAE inh conf 32
CCOc1ccc(CNc2ccc3c(c2)ncn3C(C)(C)C)cc1	SIAE inh 22 | SIAE inh conf inactive
C[C@@H]1[C@@H](Sc2ccccc2)CC(=O)O[C@@H]1c1ccc(-c2ccccc2)cc1	none
CC1(C(=O)NCc2ccc3c(c2)OCO3)CCN1C(=O)Cc1ccc(Cl)cc1Cl (stereo unspecified)	none (no result: HTRA1 inh)
Cc1cc(C)cc(C(=O)NC(CC(N)=O)c2ccc(N3CCN(c4ccccc4)CC3)c([N+](=O)[O-])c2)c1 (stereo unspecified)	SIAE inh 21 | SIAE inh conf inactive
C=CC1=C(C(=O)O)N2C(=O)C(NC(=O)Cc3ccccc3)C2SC1 (stereo unspecified)	none
O=C1NC(=O)C(=Cc2ccccc2)N1	none
Cc1cc(C)c2c(c1)/C(=N/NC(=S)Nc1ccc(F)cc1)CCC2	SIAE inh 20 | SIAE inh conf inactive
CCC(=O)NC(c1ccco1)c1cc(Cl)c2cccnc2c1OC (stereo unspecified)	none
Cc1[nH]n(-c2ccccc2)c(=O)c1/C=N/NC(=O)c1cccc([N+](=O)[O-])c1	SIAE inh 20 | SIAE inh conf inactive
CCN1C[C@@H]2[C@@H]3C(=O)N(C)C(=O)[C@@H]3[C@](Cc3ccccc3)(C1=O)N2C(=O)c1ccc(C(C)(C)C)cc1	SIAE inh 21 | SIAE inh conf inactive
COc1ccc(S(=O)(=O)N2CCCCCC2)cc1C(=O)N1CCN(c2ccccc2O)CC1	SIAE inh 20 | SIAE inh conf inactive
COc1ccc(C(=O)N2CCc3ccccc3C2)cc1S(=O)(=O)N1CCCC1	none
N#Cc1ccccc1S(=O)(=O)N1CCN(c2cnccn2)CC1	none
CCN(CC)c1nc(C)c2c(c1C#N)CC(C)(C)OC2	none
CC(=O)Nc1ccc(O)cc1[N+](=O)[O-]	SIAE inh 20 | SIAE inh conf inactive
